Each block holds one molecule with its values, some of them ahead of it. Active and inactive are the calls of the source. No cut-off for these calls is given here.
What was measured:
[1] = Photosensitizing ability of the compound assessed as singlet oxygen quantum yield under 600nm monochromatic light irradiation by DPBF based assay relative to control; format: functional
How it was run: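 Singlet oxygen generation followed by the decrease in DPBF absorbance under irradiation. DPBF (20–25 μm) used at 5–10-fold excess over compound (2.5–5 μm).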

[2] = tested on: AD293; assay: Cytotoxicity against human AD293 cells assessed as cell viability at 0.1 to 10 uM incubated for 24 hrs by MTT assay; format: toxicity, cell-based; conditions: ad293, 24 h, dose 0.1-10 µM
How it was run: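 AD293 cells seeded at 4 × 10^4 cells/well in DMEM with 10% FBS. Next day, compound (100 nM, 1 μM, 10 μM) or vehicle added in serum-free DMEM for 24 h, no irradiation. MTT (5 mg/mL reagent) added for 3 h at 37 °C, formazan dissolved in DMSO, absorbance read at 590 nm. Triplicate wells, four independent experiments.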

[3] = Photophysical property of the compound assessed as fluorescence quantum yield; format: physicochemical
[4] = Dark toxicity in human A549 cells assessed as cell viability at 10 uM under dark condition and measured after 72 hrs by CCK-8 method relative to control; format: cell-based; conditions: read-out: Activity
How it was run: (§1)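 A549, HaCaT and HeLa cells seeded at 2 × 10^3 cells/well in phenol red-free DMEM with 10% FBS. After 24 h, medium replaced with 1% DMSO containing 10 μM compound. After 90 min, one plate kept dark and one exposed to 530 or 650 nm LED (30 mW) for 15 min. Plates incubated 72 h, then CCK-8 read at 450 nm. Viability taken relative to dark control. Triplicates (HaCaT six).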

[5] = Dark toxicity in human HeLa cells assessed as cell viability at 10 uM under dark condition and measured after 72 hrs by CCK-8 method relative to control; format: cell-based; conditions: read-out: Activity; how it was run: as §1
[6] = Phototoxicity in human A549 cells assessed as cell viability at 10 uM under 530 ot 650nm 30 mW LED light irradiation and measured after 72 hrs by CCK-8 method relative to control; format: functional; conditions: A549, light or radiation study, read-out: Activity; how it was run: as §1
[7] = Dark toxicity in human HaCaT cells assessed as cell viability at 10 uM under dark condition and measured after 72 hrs by CCK-8 method relative to control; format: cell-based; conditions: read-out: Activity; how it was run: as §1
[8] = tested on: AD293; assay: Effect on morphological changes in human AD293 cells at 10 uM; format: functional, cell-based
How it was run: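 AD293 cells treated with 10 μM compound, followed by LED irradiation or kept unirradiated, then morphology examined by microscopy.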

[9] = target: T1, Toll-like receptor 7 (Homo sapiens) (UniProt Q9NYK1); assay: Activation of TLR7 in human AD293 cells assessed as IkappaB-alpha degradation at 10 uM preincubated with NAC followed by compound addition and measured after 30 mins under 650nm red light irradiation by Western blot analysis; format: cell-based; conditions: filed as activator
T1 sequence (whole entry): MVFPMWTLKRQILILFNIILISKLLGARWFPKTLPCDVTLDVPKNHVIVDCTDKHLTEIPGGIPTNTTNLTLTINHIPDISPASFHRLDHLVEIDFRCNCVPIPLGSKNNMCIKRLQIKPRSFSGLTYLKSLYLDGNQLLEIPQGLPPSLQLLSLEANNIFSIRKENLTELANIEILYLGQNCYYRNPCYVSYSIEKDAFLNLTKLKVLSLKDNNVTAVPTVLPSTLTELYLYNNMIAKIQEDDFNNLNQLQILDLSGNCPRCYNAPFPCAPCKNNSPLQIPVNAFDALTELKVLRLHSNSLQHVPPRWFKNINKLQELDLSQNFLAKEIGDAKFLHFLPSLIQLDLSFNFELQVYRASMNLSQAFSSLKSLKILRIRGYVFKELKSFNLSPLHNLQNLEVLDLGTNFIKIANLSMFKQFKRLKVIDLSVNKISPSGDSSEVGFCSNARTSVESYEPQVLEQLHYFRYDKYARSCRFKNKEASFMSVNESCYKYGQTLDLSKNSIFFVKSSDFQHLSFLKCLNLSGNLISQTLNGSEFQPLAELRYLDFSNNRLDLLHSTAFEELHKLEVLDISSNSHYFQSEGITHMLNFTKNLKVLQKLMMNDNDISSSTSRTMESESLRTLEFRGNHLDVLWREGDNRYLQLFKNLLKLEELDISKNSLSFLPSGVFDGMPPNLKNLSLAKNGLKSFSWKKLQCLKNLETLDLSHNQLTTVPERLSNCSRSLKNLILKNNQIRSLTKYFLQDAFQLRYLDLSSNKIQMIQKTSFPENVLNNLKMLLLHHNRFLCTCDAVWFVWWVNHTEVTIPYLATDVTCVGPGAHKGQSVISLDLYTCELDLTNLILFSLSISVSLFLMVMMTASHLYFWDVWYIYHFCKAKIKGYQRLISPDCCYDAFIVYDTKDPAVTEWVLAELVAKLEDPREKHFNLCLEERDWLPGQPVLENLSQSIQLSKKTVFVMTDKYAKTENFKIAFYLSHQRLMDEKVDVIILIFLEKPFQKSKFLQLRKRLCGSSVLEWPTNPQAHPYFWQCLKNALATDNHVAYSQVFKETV
How it was run: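 Stable TLR7-expressing AD293 line made by TLR7 plasmid transfection and hygromycin B selection (250 μg/mL, 10 days). Cells pretreated with N-acetyl-cysteine, then given 10 μM compound, with or without 30 min 650 nm red-light irradiation. Lysates run on 10% SDS-PAGE and blotted to PVDF. Total IκB probed (1:1000) with GAPDH loading control, ECL detection. Means of three experiments.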

[10] = tested on: AD293; assay: Effect on morphological changes in human AD293 cells stable expressing TLR7 at 10 uM pretreated with N-Acetylcysteine for 30 mins followed by compound addition and measured after 30 mins under LED light irradiation at 650 nm by microscopic analysis; format: functional, cell-based
How it was run: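 TLR7-stable AD293 cells seeded at 20,000/well. After 24 h, medium switched to Opti-MEM. 1 h later, 10 mM N-acetyl-cysteine added. 30 min after that, cells given 10 μM compound and exposed to 650 nm LED for 30 min, or shielded from light as control. Cells observed by microscope 24 h after drug treatment.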

[11] = Photorelease activity of the compound in aqueous medium at 30 uM measured after 1 hr under dark condition by UV-vis spectroscopy analysis; format: ADME; conditions: buffer
[12] = Phototoxicity in human HaCaT cells assessed as cell viability at 10 uM under 530 ot 650nm 30 mW LED light irradiation and measured after 72 hrs by CCK-8 method relative to control; format: functional; conditions: light or radiation study, read-out: Activity; how it was run: as §1
[13] = Thermal stability of compound in DMSO-d6 at 37.5 degree C measured after 1 day by 1H NMR spectroscopy analysis relative to control; format: physicochemical; conditions: 24 h
How it was run: (§2)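 Compound in DMSO-d6 followed by 1H NMR. Degradation taken from the intensity of three signals (one resiquimod, one BODIPY, and the linkage NH), each relative to the DMSO-d6 internal standard, and the three averaged.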

[14] = Phototoxicity in human HeLa cells assessed as cell viability at 10 uM under 530 ot 650nm 30 mW LED light irradiation and measured after 72 hrs by CCK-8 method relative to control; format: functional; conditions: light or radiation study, read-out: Activity; how it was run: as §1
[15] = Thermal stability of compound in DMSO-d6 at 37.5 degree C measured after 3 days by 1H NMR spectroscopy analysis relative to control; format: physicochemical; conditions: 72 h; time 3 day; how it was run: as §2
[16] = Photorelease activity of the compound in CH3CN at 532nm laser light measured upto 60 mins under air condition by HPLC analysis relative to control; format: ADME; set-up: dose or concentration left out as unconfirmed; conditions: 1 h
[17] = Thermal stability of compound in DMSO-d6 at 37.5 degree C measured after 2 days by 1H NMR spectroscopy analysis relative to control; format: physicochemical; conditions: 48 h; time 2 day; how it was run: as §2
[18] = Photorelease activity of the compound in aqueous medium assessed as reduction in lamda maximum at 30 uM measured after 1 hr under 525 nm LED light radiation by UV-vis spectroscopy analysis; format: ADME; conditions: buffer
[19] = Photorelease activity of the compound in CH3CN assessed as retention time under 532nm laser light by HPLC analysis; format: physicochemical
[20] = Photorelease activity of the compound in DMSO-d6 measured after 1 hr under 532nm YAG laser radiation by 1H NMR spectroscopy analysis relative to control; format: ADME
[21] = Thermal stability of compound in DMSO-d6 at 37.5 degree C measured before 24 hrs by 1H NMR spectroscopy analysis; format: physicochemical; how it was run: as §2
[22] = Photorelease activity of the compound in CH3CN at 532nm laser light measured upto 60 mins under argon condition by HPLC analysis relative to control; format: ADME; set-up: dose or concentration left out as unconfirmed; conditions: 1 h

Activity [3]: 0.554
Compound: COCCOCCOCCOc1ccc(/C=C/C2=[N+]3C(=C(CO)c4c(C)cc(/C=C/c5ccc(OCCOCCOCCOC)cc5)n4[B-]3(F)F)C(C)=C2)cc1
Activity [1]: 0.37%
Activity [2]: Non-toxic

Activity [9]: Active
Compound: CCOCc1nc2c(N)nc3ccccc3c2n1CC(C)(C)O [RESIQUIMOD]
viability at 72 h, 10 µM [4]: 19%
viability at 72 h, 10 µM [5]: 4%
viability at 10 µM [6]: 21%
viability at 72 h, 10 µM [7]: 32%
Activity [8]: inactive
Activity [10]: inactive

Activity [11]: Not_active
Activity [13]: 12%
Activity [15]: 31%
Activity [16]: ~ 68%
Activity [9]: Active
Activity [17]: 22%
Activity [18]: Active
Retention_time [19]: 6.8 min
Activity [20]: 100%
Activity [21]: Not_active
Activity [22]: ~ 77%
Activity [3]: 0.809
Compound: CCOCc1nc2c(NC(=O)OCC3=C4C(C)=CC(C)=[N+]4[B-](F)(F)n4c(C)cc(C)c43)nc3ccccc3c2n1CC(C)(C)O
viability at 10 µM [12]: 88%
viability at 72 h, 10 µM [4]: 19%
viability at 72 h, 10 µM [5]: 2%
viability at 10 µM [14]: 54%
viability at 72 h, 10 µM [7]: 6%
Activity [1]: 3.2%
Activity [2]: Toxic

Source: ChEMBL document CHEMBL6103596, “Design, Synthesis, and Biological Evaluation of BODIPY-Caged Resiquimod as a Dual-Acting Phototherapeutic” (J Med Chem, 2025)
